Each block holds one compound with its values, some of them ahead of it.
Experiments:
[1] = Chemical stability assessed as half life of hydrolysis in 0.0125 M sodium hydroxide buffer at pH 12.1; type: physicochemical
Procedure, shortened: (§1)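 Half-lives at 37 °C across buffers from pH 4.0 to 14 (1.0, 0.10 and 0.0125 M NaOH; 0.05 M glycine/NaOH pH 10.0; 0.10 M phosphate pH 8.1 and 7.4; 0.05 M citrate pH 4.0). UV decay of the diazeniumdiolate chromophore at λmax. First-order k from the slope of ln(At − Ainf) versus time.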

[2] = Chemical stability assessed as half life of hydrolysis in 1.0 M sodium hydroxide buffer at pH 14.0; type: physicochemical; procedure, shortened: as §1
[3] = Chemical stability assessed as half life of hydrolysis in 0.05 M citrate buffer at pH 4.0; type: physicochemical; procedure, shortened: as §1
[4] = Chemical stability assessed as half life of hydrolysis in 0.5 M glycine/sodium hydroxide buffer at pH 10.0; type: physicochemical; settings: in the assay text read “0.05 M glycine” for “0.5 M glycine”; procedure, shortened: as §1
[5] = Chemical stability assessed as half life of hydrolysis in 0.10 M sodium hydroxide buffer at pH 13.0; type: physicochemical; procedure, shortened: as §1
[6] = Chemical stability assessed as half life of hydrolysis in 0.10 M phosphate buffer at pH 7.4; type: physicochemical
Procedure, shortened: (§2)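 Hydrolysis at 37 °C in 1.0 M NaOH, 0.1 M phosphate pH 7.4, or 0.05 M citrate pH 3.8–4.6, followed as first-order loss of the diazeniumdiolate UV absorbance at λmax. k from the ln(At − Ainf) versus time slope; Ainf was extrapolated when the reaction was incomplete. NaOH runs were followed in a thermostated diode-array cell.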

[7] = Chemical stability assessed as half life of hydrolysis in 0.10 M phosphate buffer at pH 8.1; type: physicochemical; procedure, shortened: as §1
[8] = Stability assessed as nitric oxide release in presence of human placenta N-acetyl-glucosaminidase measured per mole of glycoside in 0.1 M phosphate buffer at pH 7.4 at 0.10 mM […]; type: ADME; settings: pH 7.4, 100 µM
Procedure, shortened: (§3)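 37 °C in 0.1 M phosphate pH 7.4 with 0.05 mM DTPA. Jack bean N-acetylglucosaminidase at 0.11 units/mL or human placenta enzyme at 0.044 units/mL; substrate 0.10 or 0.16 mM initial. NO measured by chemiluminescence until evolution stopped, with the curve integrated per mole glycoside. Nitrite in the remaining solution measured by Griess. Enzyme activity verified with PNP-NAG.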

[9] = Chemical stability assessed as half life of hydrolysis in at pH 14; type: physicochemical; settings: 1.0 M NaOH; procedure, shortened: as §2
[10] = Chemical stability assessed as half life of hydrolysis in 0.1 M phosphate buffer at pH 7.4; type: physicochemical; procedure, shortened: as §2
[11] = Stability assessed as nitrite release in presence of human placenta N-acetyl-glucosaminidase measured per mole of glycoside in 0.1 M phosphate buffer at pH 7.4 at 0.10 mM by Griess reagent assay; type: ADME; settings: pH 7.4, 100 µM; procedure, shortened: as §3
[12] = Stability in iNOS deficient mouse macrophage assessed as increase in nitric oxide accumulation at 0.25 mM after 24 hrs; type: ADME, cell-based; settings: 250 µM
Procedure, shortened: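 Glycoside (0.25 mM initial) incubated 24 h at 37 °C in PBS, in RPMI with 2.5% fetal calf serum, or in that medium while culturing iNOS-deficient mouse peritoneal macrophages. Nitrite in supernatant measured by Griess. Triplicates, mean; one of two experiments.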

[13] = Stability assessed as nitric oxide release in presence of Jack bean N-acetyl-glucosaminidase measured per mole of glycoside in 0.1 M phosphate buffer at pH 7.4 at 0.10 mM […]; type: ADME; settings: pH 7.4, 100 µM; procedure, shortened: as §3
[14] = Chemical stability assessed as half life of hydrolysis in 0.05 M citrate buffer at pH 4.6; type: physicochemical; procedure, shortened: as §2
[15] = Stability assessed as nitrite release in presence of Jack bean N-acetyl-glucosaminidase measured per mole of glycoside in 0.1 M phosphate buffer at pH 7.4 at 0.10 mM by Griess reagent assay; type: ADME; settings: pH 7.4, 100 µM; procedure, shortened: as §3
[16] = Chemical stability assessed as half life of hydrolysis in 0.05 M citrate buffer at pH 3.8; type: physicochemical; procedure, shortened: as §2
[17] = Stability in iNOS-deficient mouse peritoneal macrophages in RPMI medium assessed as increase in nitric oxide release at 0.25 mM after 24 hrs; settings: 250 µM
[18] = Stability assessed as nitric oxide release in presence of human placenta N-acetyl-glucosaminidase measured per mole of glycoside in 0.1 M phosphate buffer at pH 7.4 at 0.16 mM […]; type: ADME; settings: pH 7.4, 160 µM; procedure, shortened: as §3
[19] = Stability assessed as nitrite release in presence of human placenta N-acetyl-glucosaminidase measured per mole of glycoside in 0.1 M phosphate buffer at pH 7.4 at 0.16 mM by Griess reagent assay; type: ADME; settings: pH 7.4, 160 µM; procedure, shortened: as §3
[20] = Stability assessed as nitric oxide release in presence of Jack bean N-acetyl-glucosaminidase measured per mole of glycoside in 0.1 M phosphate buffer at pH 7.4 at 0.16 mM […]; type: ADME; settings: pH 7.4, 160 µM; procedure, shortened: as §3
[21] = Stability assessed as nitrite release in presence of Jack bean N-acetyl-glucosaminidase measured per mole of glycoside in 0.1 M phosphate buffer at pH 7.4 at 0.16 mM by Griess reagent assay; type: ADME; settings: pH 7.4, 160 µM; procedure, shortened: as §3

SMILES: CCN(CC)/[N+]([O-])=N\OC1CCCCO1 (configuration not stated)
- t1/2 [1]: 3.5 min
- t1/2 [2]: 2.5 min
- t1/2 [3]: 3.2 min
- t1/2 [4]: 2.9 min
- t1/2 [5]: 2.7 min
- t1/2 [6]: 3.1 min
- t1/2 [7]: 3.5 min

SMILES: CCN(CC)/[N+]([O-])=N/O[C@@H]1O[C@H](CO)[C@@H](O)[C@H](O)[C@H]1NC(C)=O
- Activity [8]: 1.73 mol/mol
- t1/2 [9]: 51 min
- t1/2 [10]: 0.5 days
- Activity [11]: 0.24 mol/mol
- Activity [12]: 2
- Activity [13]: 1.26 mol/mol
- t1/2 [14]: 0.7 days
- Activity [15]: 0.05 mol/mol

SMILES: CCN(CC)/[N+]([O-])=N/O[C@H]1C[C@@H](O)[C@H](O)[C@@H](CO)O1
- t1/2 [9]: 23 min
- t1/2 [10]: 0.5 days
- t1/2 [16]: 1.2 days

SMILES: CC(=O)N[C@H]1[C@H](O/N=[N+](\[O-])N2CCCC2)O[C@H](CO)[C@@H](O)[C@@H]1O
- Activity [17]: 4
- t1/2 [10]: > 10 days
- Activity [18]: 1.69 mol/mol
- Activity [19]: 0.36 mol/mol
- Activity [20]: 1.72 mol/mol
- t1/2 [14]: > 10 days
- Activity [21]: 0.12 mol/mol

Further lines, results first:

- t1/2 [9]: 2.1 min
- t1/2 [14]: > 10 days
SMILES: CCN(CC)/[N+]([O-])=N/O[C@@H]1O[C@H](CO)[C@@H](O)[C@H](O)[C@H]1O

- t1/2 [9]: 298 min
- t1/2 [10]: > 10 days
SMILES: CCN(CC)/[N+]([O-])=N/O[C@H]1O[C@H](CO)[C@@H](O)[C@H](O)[C@@H]1O

- t1/2 [9]: 4 min
- t1/2 [10]: > 10 days
- t1/2 [14]: > 10 days
SMILES: CCN(CC)/[N+]([O-])=N/O[C@@H]1O[C@@H](C)[C@@H](O)[C@@H](O)[C@@H]1O

Reference: ChEMBL document CHEMBL1157470, “Hydrolytic reactivity trends among potential prodrugs of the O2-glycosylated diazeniumdiolate family. Targeting nitric oxide to macrophages for antileishmanial activity” (J Med Chem, 2008)
